Results from paper PMC6445238 (Drug Design, Development and Therapy, 2019).
“Also recorded” adds a separate entry of the source. Read-outs that look alike come from different tables or passages of the source.

Legend:
[1] = 2 weeks, up to 1,000 mg/kg/day; cited from earlier work
[2] = test system: dopaminergic neuronal cells in the substantia nigra and striatum; conditions: ref unpublished data, cited from earlier work
[3] = SAD study, safety and tolerability; format: in vivo, human; conditions: for Abdominal discomfort, number of subjects (%) / Cough, number of subjects (%) / Eye swelling, number of subjects (%) / Face injury, number of subjects (%) / Headache, number of subjects (%) / Hot flush, number of subjects (%) / Hyperbilirubinemia, number of subjects (%) / Hypoesthesia, number of subjects (%) / Influenza, number of subjects (%) / Pain in extremity, number of subjects (%) / Proteinuria, number of subjects (%) / Subjects with any TEAEs, number of subjects (%) / Syncope, number of subjects (%): N=6
Summary of the method: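 SAD cohorts were 6 active and 2 placebo healthy males given a single oral dose, with 2 sentinel subjects dosed at least 24 h before the rest. Confinement ran day −1 to day 3, with outpatient visits on days 4 and 7 and follow-up on day 14. Safety covered vital signs, clinical labs, 12-lead ECG, physical exams, and reported or observed AEs, coded with MedDRA 19.1. Counts are subjects with AEs, % of the safety population. Placebo subjects were pooled.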

[4] = cited from earlier work
[5] = test system: dopaminergic neurons treated with MPTP; conditions: dose-dependent, ref unpublished data; cited from earlier work
[6] = test system: alpha-synuclein oligomer, total tau, phosphor-tau; assay: MAD study, PD biomarkers; format: in vivo, human
Summary of the method: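 Healthy male volunteers in the MAD part: young (19–45 y) or elderly (>60 y), randomized 6 active : 2 placebo per cohort, oral dosing once daily for 7 days. Blood and CSF sampled for alpha-synuclein oligomer, and CSF for total and phospho-tau, at day 1 predose and day 7, 1 h after last dose. CSF (about 2 mL) by lumbar puncture at L3–L4. Protein levels were measured by an external biomarker core.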

[7] = PD assessments with CNS scales; format: in vivo, human

Cc1nn(Cc2ccc(Br)cc2)c(C)c1NC(=O)CSc1ccccc1 [KM-819]
adverse effects after repeated administration [1]: did not show adverse effects
behavioral impairments [2]: improved the behavioral impairments
protection of dopaminergic neuronal cells ([2]; substantia nigra and striatum): protected the dopaminergic neuronal cells
serious adverse events (SAEs) ([3]; SAD): no serious adverse events
bilirubin levels ([3]; SAD, 10 mg and 30 mg cohorts, day 2, normal on day 7): increasing trend of bilirubin levels
Abdominal discomfort, number of subjects (%) ([3]; single 10 mg, young): 0
Cough, number of subjects (%) ([3]; single 10 mg, young): 0
Eye swelling, number of subjects (%) ([3]; single 10 mg, young): 0
Face injury, number of subjects (%) ([3]; single 10 mg, young): 0
Headache, number of subjects (%) ([3]; single 10 mg, young): 0
Hot flush, number of subjects (%) ([3]; single 10 mg, young): 0
Hyperbilirubinemia, number of subjects (%) ([3]; single 10 mg, young): 2 (33.3)
Hypoesthesia, number of subjects (%) ([3]; single 10 mg, young): 0
Influenza, number of subjects (%) ([3]; single 10 mg, young): 0
Pain in extremity, number of subjects (%) ([3]; single 10 mg, young): 0
Proteinuria, number of subjects (%) ([3]; single 10 mg, young): 0
Subjects with any TEAEs, number of subjects (%) ([3]; single 10 mg, young): 2 (33.3)
Syncope, number of subjects (%) ([3]; single 10 mg, young): 0
Abdominal discomfort, number of subjects (%) ([3]; single 30 mg, young): 0
Cough, number of subjects (%) ([3]; single 30 mg, young): 0
Eye swelling, number of subjects (%) ([3]; single 30 mg, young): 0
Face injury, number of subjects (%) ([3]; single 30 mg, young): 0
Headache, number of subjects (%) ([3]; single 30 mg, young): 0
Hot flush, number of subjects (%) ([3]; single 30 mg, young): 0
Hyperbilirubinemia, number of subjects (%) ([3]; single 30 mg, young): 0
Hypoesthesia, number of subjects (%) ([3]; single 30 mg, young): 0
Influenza, number of subjects (%) ([3]; single 30 mg, young): 0
Pain in extremity, number of subjects (%) ([3]; single 30 mg, young): 1 (16.7)
Proteinuria, number of subjects (%) ([3]; single 30 mg, young): 0
Subjects with any TEAEs, number of subjects (%) ([3]; single 30 mg, young): 2 (33.3)
Syncope, number of subjects (%) ([3]; single 30 mg, young): 1 (16.7)
Abdominal discomfort, number of subjects (%) ([3]; single 100 mg, young): 0
Cough, number of subjects (%) ([3]; single 100 mg, young): 0
Eye swelling, number of subjects (%) ([3]; single 100 mg, young): 0
Face injury, number of subjects (%) ([3]; single 100 mg, young): 0
Headache, number of subjects (%) ([3]; single 100 mg, young): 0
Hot flush, number of subjects (%) ([3]; single 100 mg, young): 0
Hyperbilirubinemia, number of subjects (%) ([3]; single 100 mg, young): 1 (16.7)
Hypoesthesia, number of subjects (%) ([3]; single 100 mg, young): 1 (16.7)
Influenza, number of subjects (%) ([3]; single 100 mg, young): 0
Pain in extremity, number of subjects (%) ([3]; single 100 mg, young): 0
Proteinuria, number of subjects (%) ([3]; single 100 mg, young): 1 (16.7)
Subjects with any TEAEs, number of subjects (%) ([3]; single 100 mg, young): 2 (33.3)
Syncope, number of subjects (%) ([3]; single 100 mg, young): 0
Abdominal discomfort, number of subjects (%) ([3]; single 200 mg, elderly): 0
Cough, number of subjects (%) ([3]; single 200 mg, elderly): 0
Eye swelling, number of subjects (%) ([3]; single 200 mg, elderly): 0
Face injury, number of subjects (%) ([3]; single 200 mg, elderly): 1 (16.7)
Headache, number of subjects (%) ([3]; single 200 mg, elderly): 2 (33.3)
Hot flush, number of subjects (%) ([3]; single 200 mg, elderly): 1 (16.7)
Hyperbilirubinemia, number of subjects (%) ([3]; single 200 mg, elderly): 0
Hypoesthesia, number of subjects (%) ([3]; single 200 mg, elderly): 0
Influenza, number of subjects (%) ([3]; single 200 mg, elderly): 0
Pain in extremity, number of subjects (%) ([3]; single 200 mg, elderly): 0
Proteinuria, number of subjects (%) ([3]; single 200 mg, elderly): 0
Subjects with any TEAEs, number of subjects (%) ([3]; single 200 mg, elderly): 2 (33.3)
Syncope, number of subjects (%) ([3]; single 200 mg, elderly): 0
Abdominal discomfort, number of subjects (%) ([3]; single 200 mg, young): 1 (16.7)
Cough, number of subjects (%) ([3]; single 200 mg, young): 0
Eye swelling, number of subjects (%) ([3]; single 200 mg, young): 0
Face injury, number of subjects (%) ([3]; single 200 mg, young): 0
Headache, number of subjects (%) ([3]; single 200 mg, young): 0
Hot flush, number of subjects (%) ([3]; single 200 mg, young): 0
Hyperbilirubinemia, number of subjects (%) ([3]; single 200 mg, young): 0
Hypoesthesia, number of subjects (%) ([3]; single 200 mg, young): 0
Influenza, number of subjects (%) ([3]; single 200 mg, young): 0
Pain in extremity, number of subjects (%) ([3]; single 200 mg, young): 0
Proteinuria, number of subjects (%) ([3]; single 200 mg, young): 0
Subjects with any TEAEs, number of subjects (%) ([3]; single 200 mg, young): 1 (16.7)
Syncope, number of subjects (%) ([3]; single 200 mg, young): 0
Abdominal discomfort, number of subjects (%) ([3]; single 400 mg, young): 0
Cough, number of subjects (%) ([3]; single 400 mg, young): 0
Eye swelling, number of subjects (%) ([3]; single 400 mg, young): 0
Face injury, number of subjects (%) ([3]; single 400 mg, young): 0
Headache, number of subjects (%) ([3]; single 400 mg, young): 0
Hot flush, number of subjects (%) ([3]; single 400 mg, young): 0
Hyperbilirubinemia, number of subjects (%) ([3]; single 400 mg, young): 0
Hypoesthesia, number of subjects (%) ([3]; single 400 mg, young): 0
Influenza, number of subjects (%) ([3]; single 400 mg, young): 0
Pain in extremity, number of subjects (%) ([3]; single 400 mg, young): 0
Proteinuria, number of subjects (%) ([3]; single 400 mg, young): 0
Subjects with any TEAEs, number of subjects (%) ([3]; single 400 mg, young): 0
Syncope, number of subjects (%) ([3]; single 400 mg, young): 0
overall safety and tolerability ([3]; single or multiple doses): generally well tolerated; also recorded: no remarkable or significant safety concerns; also recorded: safe and well tolerated
no observed adverse effect level (NOAEL) ([4]; 4-week rat toxicology study): 500 mg/kg/day
adverse effects after repeated administration ([4]; 4 weeks, up to 500 mg/kg/day): did not show adverse effects
protection of dopaminergic neurons [5]: protect the dopaminergic neurons
Alpha-synuclein oligomer, CSF, change from baseline (day 1 predose) to day 7, mean (SD) ([6]; 30 mg QD, young): 49.94 (72.09) pg/mL
Alpha-synuclein oligomer, plasma, change from baseline (day 1 predose) to day 7, mean (SD) ([6]; 30 mg QD, young): 3,884.41 pg/mL
Phosphor-tau, CSF, change from baseline (day 1 predose) to day 7, mean (SD) ([6]; 30 mg QD, young): 6.41 (19.04) pg/mL
Total tau, CSF, change from baseline (day 1 predose) to day 7, mean (SD) ([6]; 30 mg QD, young): 60.30 (64.42) pg/mL
Alpha-synuclein oligomer, CSF, change from baseline (day 1 predose) to day 7, mean (SD) ([6]; 100 mg QD, young): −252.56 (643.49) pg/mL
Alpha-synuclein oligomer, plasma, change from baseline (day 1 predose) to day 7, mean (SD) ([6]; 100 mg QD, young): 575.46 (18,379.46) pg/mL
Phosphor-tau, CSF, change from baseline (day 1 predose) to day 7, mean (SD) ([6]; 100 mg QD, young): 0.21 (1.13) pg/mL
Total tau, CSF, change from baseline (day 1 predose) to day 7, mean (SD) ([6]; 100 mg QD, young): 9.23 (15.82) pg/mL
Alpha-synuclein oligomer, CSF, change from baseline (day 1 predose) to day 7, mean (SD) ([6]; 200 mg QD, elderly): 34.87 (51.42) pg/mL
Alpha-synuclein oligomer, plasma, change from baseline (day 1 predose) to day 7, mean (SD) ([6]; 200 mg QD, elderly): −11,712.09 pg/mL
Phosphor-tau, CSF, change from baseline (day 1 predose) to day 7, mean (SD) ([6]; 200 mg QD, elderly): 5.16 (10.88) pg/mL
Total tau, CSF, change from baseline (day 1 predose) to day 7, mean (SD) ([6]; 200 mg QD, elderly): 29.30 (100.07) pg/mL
Alpha-synuclein oligomer, CSF, change from baseline (day 1 predose) to day 7, mean (SD) ([6]; 200 mg QD, young): 0.60 (18.22) pg/mL
Alpha-synuclein oligomer, plasma, change from baseline (day 1 predose) to day 7, mean (SD) ([6]; 200 mg QD, young): 3,809.51 pg/mL
Phosphor-tau, CSF, change from baseline (day 1 predose) to day 7, mean (SD) ([6]; 200 mg QD, young): 4.47 (7.88) pg/mL
Total tau, CSF, change from baseline (day 1 predose) to day 7, mean (SD) ([6]; 200 mg QD, young): −3.16 (15.01) pg/mL
Alpha-synuclein oligomer, CSF, change from baseline (day 1 predose) to day 7, mean (SD) ([6]; 400 mg QD, young): 18.21 (103.83) pg/mL
Alpha-synuclein oligomer, plasma, change from baseline (day 1 predose) to day 7, mean (SD) ([6]; 400 mg QD, young): −64,843.29 pg/mL
Phosphor-tau, CSF, change from baseline (day 1 predose) to day 7, mean (SD) ([6]; 400 mg QD, young): 6.70 (11.82) pg/mL
Total tau, CSF, change from baseline (day 1 predose) to day 7, mean (SD) ([6]; 400 mg QD, young): 27.86 (66.07) pg/mL
Bond and Lader VAS ([7]; SAD and MAD): No signs of KM-819 treatment-related effects
C-SSRS ([7]; SAD and MAD): no apparent treatment or cohort differences
K-WAIS-IV ([7]; SAD and MAD): no clear treatments differences
POMS ([7]; SAD and MAD): no apparent treatment or cohort differences
effects on the estimated pharmacodynamic variables ([7]; whole study): No clear treatment-related effects
